Screens: PubChem BioAssay, several laboratories
SR-BI uptake up: enhances SR-BI lipid uptake from DiI-HDL; CHO ldlA[mSR-BI] cells, DiI-HDL uptake fluorescence, 3 h; 100 = double the neutral-control signal; activation, % at 12.5 µM; hit rate 0.096% among 320,000; AID 504775;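 active = mean replicate activation of at least 60% and every replicate at or above 60%; inconclusive = mean or all-replicate condition met, but not both; inactive = mean below 60% and not all replicates reaching 60%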
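Test system: SR-BI-overexpressing, LDLR-lacking CHO cells; Medium: Ham's F12 with 0.5% BSA, HEPES 25 mM, pH 7.4; Schedule: 3 h, 37 °C; Technique: bottom-read fluorescence, 550/595 nm.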
Neddylation inh: cullin neddylation inhibition; hit rate 0.58% among 360,000; P61081+Q13564; TR-FRET cullin neddylation, biochemical; inhibition, % at 25 µM; in the data active = inhibition above about 36%
UBC13 inh: human UBC13 polyubiquitination inhibition. inhibition, % at 20 µM. AID 485273. P61088. UBC13 polyubiquitin chain formation, TR-FRET. hit rate 0.47% among 330,000; in the data active = inhibition above about 45%, passing the limit was not always enough; inconclusive = no clear call, values can overlap the other calls
Target sequence (P61088 whole entry, looked up): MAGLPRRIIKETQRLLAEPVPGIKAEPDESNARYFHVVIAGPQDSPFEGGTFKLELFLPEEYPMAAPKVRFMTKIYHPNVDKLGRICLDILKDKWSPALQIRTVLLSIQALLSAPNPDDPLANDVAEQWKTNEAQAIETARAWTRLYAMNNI
SR-BI HDL uptake: inhibitors of mouse SR-BI mediated HDL lipid uptake | hit rate 0.96% among 320,000 | ldlA[mSR-BI] CHO cells, DiI-HDL uptake fluorescence, 3 h | Q61009 | inhibition, % at 12.5 µM;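 active = mean replicate inhibition of at least 70% and a set share of replicates each scoring 70 or more; inconclusive = meets just one of the two criteria; inactive = fails both criteria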
Large screens that a line does not name were inactive. Shown are actives, neighbours in structure and some others; about 1.9% of the full set was active somewhere.

CCOC(=O)c1sc2nc(N3CCOCC3)c3c(c2c1N)CCC3	SR-BI HDL uptake 73.6
CCOc1ccc(NC(=O)C(C)NC(=O)c2ccccc2Cl)cc1S(=O)(=O)N1CCCC1 (stereo not given)	none
COC(=O)c1c(-c2ccc(S(C)(=O)=O)cc2)sc2cc(OC)ccc12	UBC13 inh inconclusive
CO[C@H]1CN(C)C(=O)c2cc(NC(=O)C3CCOCC3)ccc2OC[C@H](C)N(Cc2nccs2)C[C@H]1C	none (no result: SR-BI uptake up, UBC13 inh, SR-BI HDL uptake)
CC1=CC(C)C(=O)N(CCN2CCOCC2)C(C)=C1 (stereo not given)	none (no result: SR-BI uptake up, UBC13 inh, SR-BI HDL uptake)
CC(C)OC(=O)/C(=C\c1ccc2c(c1)c1ccccc1n2C)NC(=O)c1ccccc1	Neddylation inh 38
CCOc1ccc(NC(=O)/C(C#N)=C/c2ccc(N3CCCC3)c(C)c2)cc1	SR-BI HDL uptake 95.6 (no result: UBC13 inh)
COc1ccccc1NC(=O)c1sc2nc(N3CCOCC3)c3c(c2c1N)CCCC3	SR-BI HDL uptake 84.4 (no result: SR-BI uptake up)
COc1ccc2oc(=O)c(-c3csc(Nc4ccc(O)cc4)n3)cc2c1	SR-BI HDL uptake 84
CCCC(=O)Nc1nc(C)c(-c2csc(Nc3ccccc3C)n2)s1	none
COc1cccc(NC(=O)N2CCN(c3cccc(C)c3C)CC2)c1	SR-BI HDL uptake 71
CC(=O)Nc1cccc(NC(=O)c2cc(-c3cccnc3)nc3ccc(Cl)cc23)c1	SR-BI HDL uptake 73
COc1cc(OC)cc(C(=O)NC2CCN(CCCOc3ccccc3)CC2)c1	none
Cc1ccc(C)c(N2CCN(C3C(=O)Nc4ccccc4-n4nnnc43)CC2)c1 (stereo not given)	none (no result: SR-BI uptake up, UBC13 inh, SR-BI HDL uptake)
CC1(C(=O)NS(=O)(=O)c2ccccc2)CCN1C(=O)CC1CC1 (stereo not given)	none (no result: SR-BI uptake up, UBC13 inh, SR-BI HDL uptake)
Nc1nc(SCC(=O)NC2CCCCC2)n[nH]1	none
Cc1cc(OCc2ccc(F)cc2)nc(-c2ccccc2O)n1	SR-BI HDL uptake 78
COc1cc2sc(-c3ccc(S(C)(=O)=O)cc3)c(-c3ccc4c(c3)OCO4)c2cc1OC	UBC13 inh inconclusive, SR-BI HDL uptake 83
CCNc1nc(ON=C(C)C)nc(N(C)C)n1	SR-BI uptake up 64
Cc1cc(C)c2c(CC(=O)NNC(=O)c3ccccc3)coc2c1	none
O=C(O)C1CCC(C(=O)O)SS1 (stereo not given)	none (no result: UBC13 inh)
Cc1nnsc1C(=O)N/N=C/c1ccc2ccccc2c1O	SR-BI HDL uptake 126
O=C(CSc1nnc(-c2ccccc2O)n1Cc1ccccc1)NNC(=O)c1ccccc1O	SR-BI HDL uptake 88
Cc1ccc(S(=O)(=O)NC(Cc2ccccc2)C(=O)O)cc1C (stereo not given)	none
CCOC(=O)c1sc2nc(-c3ccco3)c3c(c2c1N)CC(C)(C)OC3	SR-BI HDL uptake 75.4
COc1ccc(NC(=O)c2cc(Cl)ccc2NC(=O)c2ccco2)c(OC)c1	SR-BI HDL uptake 74
CCOc1ccc(NC(=O)COn2nnc3ccc(S(=O)(=O)N4CCOCC4)cc32)cc1	none
O=C(NCc1ccccc1)C(c1ccc(-c2ccccc2)cc1)n1c(=O)c(-c2ccco2)nc2ccccc21 (stereo not given)	none (no result: SR-BI uptake up, UBC13 inh, SR-BI HDL uptake)
Cn1c2ccccc2c2cc(/C=C(\NC(=O)c3ccccc3)C(=O)O)ccc21	none
Cc1ccc(Oc2cc(C)nc(-c3ccccc3O)n2)cc1	none
COc1ccc(NC(=O)C(=O)N/N=C/c2cc(C)n(-c3cccc(Cl)c3Cl)c2C)c(OC)c1	SR-BI HDL uptake 72
C=CCOc1c(Br)cc(/C=N/NC(=O)Cc2ccc(C(F)(F)F)cc2[N+](=O)[O-])cc1OC	SR-BI HDL uptake 75
COc1ccc(C(CNC(=O)c2cc3c(s2)CCC(C)C3)N2CCOCC2)cc1 (stereo not given)	none
CCN(CC)S(=O)(=O)c1ccc(C(=O)NCCc2cc3c(OC)ccc(OC)c3[nH]c2=O)cc1	SR-BI HDL uptake 89
CCOc1cc(/C=C/C(=O)OCC(=O)NC2CCS(=O)(=O)C2)ccc1OCc1ccccc1 (stereo not given)	SR-BI HDL uptake 73
Cc1cc(C)nc(NCCCc2ccccc2)n1	none
CCOC(=O)CCCCCC(=O)Nc1ccc2c(c1)C(=O)N([C@H](C)CO)C[C@H](C)[C@@H](CN(C)S(C)(=O)=O)OCCCC[C@@H](C)O2	none (no result: SR-BI uptake up, UBC13 inh, SR-BI HDL uptake)
COc1cc(C2NC(=O)CCC2[N+](=O)[O-])cc(OC)c1OC (stereo not given)	none
C=CCOC(=O)C1=C(C)NC(=S)NC1c1cccs1 (stereo not given)	SR-BI HDL uptake 78
COc1cccc(/C=C/C2=CC(C)(C)NC(=S)N2)c1	SR-BI HDL uptake 78
CC(C)CNC(=O)c1cc2nc3c(c(C(F)(F)F)n2n1)CCc1ccccc1-3	SR-BI HDL uptake 78
COc1ccc2c(c1)c(C(C)=O)c(C)n2-c1ccccc1OC	none
Cc1nc2ccccc2nc1N/N=C/c1ccc(O)cc1	none (no result: SR-BI uptake up, SR-BI HDL uptake)
